According to ChEMBL document CHEMBL1158074, “Cytotoxic constituents from the formosan soft coral Clavularia inflata var. luzoniana” (J Nat Prod, 2006):
Values after ≈ are worked out from the molar mass of the structure shown. Active and inactive are the calls of the source. The calls are words filed in the database; no cut-off is given here.

What was measured:
HT-29 = test: Cytotoxicity against human HT 29 cells; type: functional, cell-based
Method in brief: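 HT-29 human colon adenocarcinoma cells were obtained from the American Type Culture Collection. The value is reported as an ED50.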

P388 = test: Cytotoxicity against mouse P388 cells; type: functional; settings: for EC50: read-out: ED50 (the source's name)
Method in brief: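 P-388 mouse lymphocytic leukemia cells were provided by an academic laboratory at the University of Illinois at Chicago. Activity is expressed as an ED50.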

SMILES | Activity (HT-29) | EC50 (P388) | EC50 (HT-29; read-out: ED50 (the source's name)) | Activity (P388) | EC50 (HT-29; read-out: EC50)
C=C1CC/C=C(\C)C/C=C2/[C@H](C(C)C)[C@@H](O)C[C@@]2(C)CC1=O | inactive | 1.5 µg/mL (≈ 4.96 µM) | – | – | –
C=C1[C@@H]2[C@@H](OC(C)=O)OC=C([C@H](OC(C)=O)[C@@H](C=C(C)C)OC(C)=O)[C@H]2CC/C(C)=C/[C@H](OC(=O)c2ccccc2)[C@H]1O | – | 0.5 µg/mL (≈ 0.838 µM) | 1.2 µg/mL (≈ 2.01 µM) | – | –
C=C1CC[C@H]2[C@@H]([C@@H]3[C@@H]1C[C@@H](O)[C@@]3(C)O)C2(C)C | inactive | – | – | inactive | –
CC1(C)[C@@H]2[C@@H]3[C@H](C[C@@H](O)[C@@]3(C)O)[C@@](C)(O)CC[C@@H]21 | inactive | – | – | inactive | –
C=C1CC[C@H]2[C@@H]([C@H]3C(C)=CC[C@@]13OO)C2(C)C | inactive | – | – | inactive | –
CC(=O)C(O)C[C@@H]1[C@@H]([C@@H]2[C@H]3CC[C@@]23C)C1(C)C (stereo partly specified) | inactive | – | – | inactive | –
C=C1CC/C=C(\C)C/C=C2/[C@H](C(C)C)CC[C@@]2(C)C[C@@H]1O | inactive | 3.6 µg/mL (≈ 12.5 µM) | – | – | –
C=C1CC/C=C(\C)C/C=C2/[C@H](C(C)C)CC[C@@]2(C)CC1=O | – | 0.6 µg/mL (≈ 2.09 µM) | – | – | 2.8 µg/mL (≈ 9.77 µM)
